Assay results taken from ChEMBL document CHEMBL1125563, “Selective, centrally acting serotonin 5-HT2 antagonists. 1. 2- and 6-substituted 1-phenyl-3-(4-piperidinyl)-1H-indoles” (J Med Chem, 1992).
pIC50: −log10 of the molar value.

How the values were obtained:
[1] = target: T1, Adrenergic receptor alpha-1 (Rattus norvegicus, UniProt P15823+P23944+P43140); experiment: Displacement of [3H]prazosin from Alpha-1 adrenergic receptor of whole rat brain membranes; format: cell membranes, Membrane
T1 sequence (P15823 whole entry): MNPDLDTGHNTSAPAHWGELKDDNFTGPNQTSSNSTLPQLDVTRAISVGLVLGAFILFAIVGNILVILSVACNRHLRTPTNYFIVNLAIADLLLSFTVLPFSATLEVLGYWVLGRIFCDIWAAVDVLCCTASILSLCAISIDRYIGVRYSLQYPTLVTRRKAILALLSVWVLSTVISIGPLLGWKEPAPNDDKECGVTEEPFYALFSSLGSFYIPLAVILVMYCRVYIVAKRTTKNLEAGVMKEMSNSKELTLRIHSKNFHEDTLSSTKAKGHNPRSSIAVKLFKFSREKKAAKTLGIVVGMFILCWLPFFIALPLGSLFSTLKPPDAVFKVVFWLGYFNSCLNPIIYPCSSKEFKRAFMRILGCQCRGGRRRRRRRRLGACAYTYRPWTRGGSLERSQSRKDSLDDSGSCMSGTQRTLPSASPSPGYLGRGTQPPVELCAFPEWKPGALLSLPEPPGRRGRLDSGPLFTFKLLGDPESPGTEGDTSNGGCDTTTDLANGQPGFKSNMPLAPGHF
T1 sequence (P23944 whole entry): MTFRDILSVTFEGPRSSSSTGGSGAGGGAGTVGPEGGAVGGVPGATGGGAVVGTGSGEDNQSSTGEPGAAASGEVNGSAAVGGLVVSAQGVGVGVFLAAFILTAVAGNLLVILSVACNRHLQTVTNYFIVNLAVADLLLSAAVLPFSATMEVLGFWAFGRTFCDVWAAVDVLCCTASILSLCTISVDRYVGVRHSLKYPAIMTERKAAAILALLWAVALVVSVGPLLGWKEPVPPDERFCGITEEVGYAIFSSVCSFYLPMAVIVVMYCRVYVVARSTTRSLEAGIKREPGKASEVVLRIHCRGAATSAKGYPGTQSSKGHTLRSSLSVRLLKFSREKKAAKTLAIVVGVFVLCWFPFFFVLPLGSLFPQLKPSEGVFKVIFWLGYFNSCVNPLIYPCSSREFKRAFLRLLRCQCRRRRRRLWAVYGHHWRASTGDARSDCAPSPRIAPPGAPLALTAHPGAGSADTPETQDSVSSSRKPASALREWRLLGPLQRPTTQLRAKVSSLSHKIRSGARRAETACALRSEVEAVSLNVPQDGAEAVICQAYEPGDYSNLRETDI
T1 sequence (P43140 whole entry): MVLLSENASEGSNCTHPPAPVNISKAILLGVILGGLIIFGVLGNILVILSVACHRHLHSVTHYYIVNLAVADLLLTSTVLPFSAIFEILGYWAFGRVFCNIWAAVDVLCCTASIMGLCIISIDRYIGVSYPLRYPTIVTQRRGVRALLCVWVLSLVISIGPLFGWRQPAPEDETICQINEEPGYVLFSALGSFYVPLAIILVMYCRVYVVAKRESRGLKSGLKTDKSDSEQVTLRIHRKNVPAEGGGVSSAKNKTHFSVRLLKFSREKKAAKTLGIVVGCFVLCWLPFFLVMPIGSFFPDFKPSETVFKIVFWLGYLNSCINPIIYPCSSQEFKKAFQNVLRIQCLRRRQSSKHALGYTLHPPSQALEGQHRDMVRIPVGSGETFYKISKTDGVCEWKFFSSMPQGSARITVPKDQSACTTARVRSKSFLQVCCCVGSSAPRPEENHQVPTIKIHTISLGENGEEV
Outline: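 α1 adrenoceptor binding measured as displacement of [3H]prazosin from whole rat brain membranes. Five test-drug concentrations spanning three decades in triplicate, two full curves; IC50 from log concentration-effect curves, logarithmic mean of at least two determinations.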

Mus musculus [2] = organism: Mus musculus; experiment: Compound was evaluated for the inhibition of isolation-induced aggression at a threshold of 180 seconds; format: functional
Outline: (§1)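 Isolated male NMRI mice (3 weeks) trained to attack a nonaggressive intruder of the same strain; only mice with attack latency <25 s included. Pretested just before dosing and 2 h after sc test substance; observation maximum 180 s; at least eight mice per dose.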

Mus musculus [3] = organism: Mus musculus; experiment: Compound was evaluated for the inhibition of isolation-induced aggression at a threshold of, 90 seconds; format: functional; outline: as §1
Rattus norvegicus [4] = experiment: Compound was evaluated for the inhibition of quipazine-induced head twitches after 2 h (administered subcutaneously); 0.064-0.18; format: functional; conditions: sc
Rattus norvegicus [5] = experiment: Compound was evaluated for the inhibition of quipazine-induced head twitches after 24 hr (administered subcutaneously); 0.017-0.16; format: functional; conditions: sc
Rattus norvegicus [6] = experiment: Compound was evaluated for the inhibition of quipazine-induced head twitches after 24 hr (administered perorally); 0.026-0.12; format: functional; conditions: po
Rattus norvegicus [7] = experiment: Compound was evaluated for the inhibition of pergolide-induced reactions after 2 hr (administered subcutaneously); format: functional; conditions: sc
Outline: (§2)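 Male Wistar rats with unilateral 6-OHDA lesions; test drug sc 2 h before pergolide (0.05 µmol/kg sc) to induce contralateral circling. Effect of each dose expressed as percent of mean of control sessions 1 week before and 1 week after, per rat; at least four rats per dose; ED50 by log-probit analysis.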

[8] = target: Serotonin 2 (5-HT2) receptor (Rattus norvegicus, UniProt P30994+P08909+P14842); experiment: Displacement of [3H]ketanserin from 5-hydroxytryptamine 2 receptor from rat cortical membranes.; format: cell membranes, Membrane
Outline: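 [3H]ketanserin displacement from rat cortical membranes (5-HT2). Five concentrations across three decades in triplicate, two full curves; IC50 estimated on a log-concentration scale, given as logarithmic mean of at least two determinations.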

D(2) dopamine receptor = D(2) dopamine receptor (Rattus norvegicus, UniProt P61169); experiment: Displacement of [3H]-spiperone from Dopamine receptor D2 from rat striatal membranes; format: cell membranes, Membrane
Chain of D(2) dopamine receptor (P61169 whole entry): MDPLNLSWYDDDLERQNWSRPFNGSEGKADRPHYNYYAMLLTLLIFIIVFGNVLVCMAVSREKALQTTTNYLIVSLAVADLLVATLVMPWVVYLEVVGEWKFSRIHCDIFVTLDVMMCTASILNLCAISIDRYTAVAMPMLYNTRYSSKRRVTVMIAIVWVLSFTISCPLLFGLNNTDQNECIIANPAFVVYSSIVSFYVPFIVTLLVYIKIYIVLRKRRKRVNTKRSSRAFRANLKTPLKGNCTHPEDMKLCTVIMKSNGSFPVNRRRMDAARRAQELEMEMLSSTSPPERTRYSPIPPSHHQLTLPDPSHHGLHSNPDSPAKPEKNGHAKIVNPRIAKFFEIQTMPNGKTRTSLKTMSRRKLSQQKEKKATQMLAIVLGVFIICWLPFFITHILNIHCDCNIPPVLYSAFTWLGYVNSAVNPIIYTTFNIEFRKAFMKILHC
Outline: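 [3H]spiperone displacement from rat striatal membranes (D2). Five test-drug concentrations over three decades, in triplicate, two full curves; IC50 from log concentration-effect curves, reported as logarithmic mean of at least two determinations.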

Rattus norvegicus [9] = experiment: Compound was evaluated for the inhibition of quipazine-induced head twitches after 24 hr (administered subcutaneously); 0.0089-0.12; format: functional; conditions: sc
Rattus norvegicus [10] = experiment: Compound was evaluated for the inhibition of quipazine-induced head twitches after 24 hr (administered perorally); 0.017-0.18; format: functional; conditions: po
Rattus norvegicus [11] = experiment: Compound was evaluated for the inhibition of quipazine-induced head twitches after 2 hr (administered subcutaneously); 0.0027-0.073; format: functional; conditions: sc
Mus musculus [12] = organism: Mus musculus; experiment: Compound was evaluated for the inhibition of isolation-induced aggression at a threshold of 180 seconds; 4.4-13; format: functional; outline: as §1
Mus musculus [13] = organism: Mus musculus; experiment: Compound was evaluated for the inhibition of isolation-induced aggression at a threshold of, 90 seconds; 3.7-9.4; format: functional; outline: as §1
Rattus norvegicus [14] = experiment: Compound was evaluated for the inhibition of quipazine-induced head twitches after 2 hr (administered subcutaneously); 0.022-0.056; format: functional; conditions: sc
Rattus norvegicus [15] = experiment: Compound was evaluated for the inhibition of quipazine-induced head twitches after 24 hr (administered subcutaneously); 0.014-0.066; format: functional; conditions: sc
Rattus norvegicus [16] = experiment: Compound was evaluated for the inhibition of quipazine-induced head twitches after 24 hr (administered perorally); 0.020-0.078; format: functional; conditions: po
Rattus norvegicus [17] = experiment: Compound was evaluated for the inhibition of pergolide-induced reactions after 2 hr (administered subcutaneously); 1.5-8.9; format: functional; conditions: sc; outline: as §2

Compound	IC50 [1] [nM]	IC50 [8] [nM]	pIC50 (D(2) dopamine receptor)	also measured
CC(C)N1CCN(CCN2CCC(c3cn(-c4ccc(F)cc4)c4cc(Cl)ccc34)CC2)C1=O	70	1.5		ED50 (Mus musculus [2]): 2 µmol/kg; ED50 (Mus musculus [3]): 2.3 µmol/kg; ED50 (Rattus norvegicus [4]): 0.11 µmol/kg; ED50 (Rattus norvegicus [5]): 0.052 µmol/kg; ED50 (Rattus norvegicus [6]): 0.055 µmol/kg; ED50 (Rattus norvegicus [7]): > 17 µmol/kg
O=C1NCCN1CCN1CCC(c2cn(-c3ccc(F)cc3)c3cc(C(F)(F)F)ccc23)CC1	33	1.7	6.59	
Cc1ccc2c(C3CCN(CCNC(=O)N(C)C)CC3)cn(-c3ccc(F)cc3)c2c1	22	2.6	7.42	
Cc1ccc2c(C3CCN(CCN4CCN(C(C)C)C4=O)CC3)cn(-c3ccccc3)c2c1	120	2		ED50 (Mus musculus [2]): > 11 µmol/kg; ED50 (Mus musculus [3]): > 11 µmol/kg; ED50 (Rattus norvegicus [9]): 0.032 µmol/kg; ED50 (Rattus norvegicus [10]): 0.056 µmol/kg; ED50 (Rattus norvegicus [7]): > 22 µmol/kg; ED50 (Rattus norvegicus [11]): 0.014 µmol/kg
Cc1ccc2c(C3CCN(CCN4CCN(C(C)C)C4=O)CC3)cn(-c3cccc(C(F)(F)F)c3)c2c1		150		
CC(C)N1CCN(CCN2CCC(c3c[nH]c4cc(Cl)ccc34)CC2)C1=O	34	66	6.70	
Cc1ccc2c(C3CCN(CCN4CCN(C(C)C)C4=O)CC3)cn(-c3ccccc3F)c2c1	370	2.5		
Cc1ccc2c(C3CCN(CCN4CCN(C(C)C)C4=O)CC3)cn(-c3cccc(F)c3)c2c1	670	11		
CC(C)N1CCN(CCN2CCC(c3cn(-c4ccc(F)cc4)c4cc(F)ccc34)CC2)C1=O	13	1.3	7.55	
CN(C)C(=O)NCCN1CCC(c2cn(-c3ccc(F)cc3)c3cc(Cl)ccc23)CC1	29	1.3	7.57	
Cc1c(C2=CCN(CCN3CCNC3=O)CC2)c2ccccc2n1-c1ccc(F)cc1	23	1.1	6.80	
O=C1NCCN1CCN1CCC(c2cn(-c3ccc(F)cc3)c3cc(Cl)ccc23)CC1	9.6	1.4	7.25	
O=C1NCCN1CCN1CCC(c2cn(-c3ccc(F)cc3)c3ccc(Cl)cc23)CC1 [SERTINDOLE]	3.4			ED50 (Mus musculus [12]): 7.5 µmol/kg; ED50 (Mus musculus [13]): 5.9 µmol/kg; ED50 (Rattus norvegicus [14]): 0.035 µmol/kg; ED50 (Rattus norvegicus [15]): 0.03 µmol/kg; ED50 (Rattus norvegicus [16]): 0.039 µmol/kg; ED50 (Rattus norvegicus [17]): 3.7 µmol/kg
